For data set [1], the target named is Sodium channel protein type 9 subunit alpha (Homo sapiens, UniProt Q15858). Briefly: Inhibition of peripheral nerve sodium channel NaV1.7.
Data set [2] has as its target T1, hERG (KCNH2) (Homo sapiens, UniProt Q12809). Briefly: (§1) Displacement of [35S]-labeled MK499 from hERG at 10 uM. The settings on record: probe [35S]-MK499.
The target in data set [3] is Voltage-gated inwardly rectifying potassium channel KCNH2 (Homo sapiens, UniProt Q12809). The description is as §1. Particulars: 10 µM.
Voltage-gated inwardly rectifying potassium channel KCNH2, sequence (Q12809 whole entry): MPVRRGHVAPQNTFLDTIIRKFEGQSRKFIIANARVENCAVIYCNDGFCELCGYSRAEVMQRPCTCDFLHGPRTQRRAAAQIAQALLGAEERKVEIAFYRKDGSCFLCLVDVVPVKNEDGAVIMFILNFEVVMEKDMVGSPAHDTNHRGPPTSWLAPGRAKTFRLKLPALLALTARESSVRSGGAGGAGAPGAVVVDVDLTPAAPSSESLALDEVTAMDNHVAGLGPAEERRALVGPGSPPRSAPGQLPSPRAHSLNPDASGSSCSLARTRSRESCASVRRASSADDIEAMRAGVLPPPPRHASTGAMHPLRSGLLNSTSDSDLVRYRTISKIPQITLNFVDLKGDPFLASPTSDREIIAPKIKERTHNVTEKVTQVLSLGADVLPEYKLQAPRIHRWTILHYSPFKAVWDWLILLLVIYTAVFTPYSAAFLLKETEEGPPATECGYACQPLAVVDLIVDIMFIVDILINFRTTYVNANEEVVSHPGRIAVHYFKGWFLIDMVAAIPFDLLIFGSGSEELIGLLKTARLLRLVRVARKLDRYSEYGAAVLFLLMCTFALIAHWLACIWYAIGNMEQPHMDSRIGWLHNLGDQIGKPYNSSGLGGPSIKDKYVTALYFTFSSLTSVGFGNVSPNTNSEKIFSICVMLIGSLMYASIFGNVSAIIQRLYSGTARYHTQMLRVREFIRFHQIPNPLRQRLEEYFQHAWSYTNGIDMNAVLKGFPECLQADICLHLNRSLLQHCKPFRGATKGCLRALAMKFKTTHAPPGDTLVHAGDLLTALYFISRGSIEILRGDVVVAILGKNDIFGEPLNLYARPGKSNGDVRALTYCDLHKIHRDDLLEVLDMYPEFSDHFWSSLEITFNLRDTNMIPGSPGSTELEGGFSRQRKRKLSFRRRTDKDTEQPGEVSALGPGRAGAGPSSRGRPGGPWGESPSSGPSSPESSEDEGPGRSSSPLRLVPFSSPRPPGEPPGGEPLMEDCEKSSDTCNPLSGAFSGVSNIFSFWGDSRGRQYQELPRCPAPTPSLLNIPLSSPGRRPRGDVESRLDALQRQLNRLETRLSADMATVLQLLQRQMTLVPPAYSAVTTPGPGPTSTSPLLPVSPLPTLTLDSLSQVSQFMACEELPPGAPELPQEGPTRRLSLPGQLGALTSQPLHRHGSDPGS
Data set [4] concerns Liver microsomes. Briefly: (§2) Stability in human liver microsome after 1 hr. In kind it is ADME. The settings on record: microsomes, 1 h.
Data set [5] deals with Rattus norvegicus. Briefly: (§3) Oral bioavailability in rat. In kind it is ADME, organism-based. Particulars: in vivo.
Data set [6] relates to Rattus norvegicus. Briefly: (§4) Half life in rat at 1 mg/kg, iv. In kind it is ADME, organism-based. The arrangement: dose 1 mg/kg, route intravenous. The settings on record: in vivo.
Data set [7] is described as follows: (§5) Cmax in rat at 3 mg/kg, po. Particulars: in vivo. Also on record: dose 3 mg/kg, route oral. In kind it is ADME, organism-based.
In data set [8] the test system is Rattus norvegicus. Briefly: AUC in rat at 3 mg/kg, po. The data set is classed as ADME, organism-based, Plasma. Also on record: dose 3 mg/kg, route oral. Particulars: in vivo.
For data set [9], the system named is Rattus norvegicus. Briefly: Anti-allodynic efficacy in rat chronic pain model at 3 mg/kg, po. In kind it is ADME, organism-based. The arrangement: dose 3 mg/kg, route oral. Particulars: in vivo. An outline of the steps: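 Chronic inflammatory pain induced in rats by intradermal injection of complete Freund's adjuvant (CFA). The read-out was reversal of CFA-induced allodynia after oral dosing.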

Data set [10] concerns the target T1, hERG (KCNH2). In words: Displacement of [35S]-labeled MK499 from hERG at 1 uM. The settings on record: probe [35S]-MK499.
Data set [11] in a line: Plasma clearance in rat at 1 mg/kg, iv. In kind it is ADME, organism-based. Also on record: dose 1 mg/kg, route intravenous.
Data set [12] can be described thus: as §4. In kind it is ADME, organism-based. The arrangement: dose 1 mg/kg, route intravenous. Particulars: in vivo.
In data set [13] the test system is Rattus norvegicus. The data set is described as §5. The data set is classed as ADME, organism-based. The arrangement: dose 3 mg/kg, route oral. Particulars: in vivo.
Data set [14] in a line: as §2. The data set is classed as ADME, microsomes. The settings on record: liver microsomes, read-out: Stability.
Data set [15] can be described thus: as §3. The data set is classed as ADME, organism-based. Particulars: in vivo.
The nature of data set [16]: Cmax in rat at 2 mg/kg, po. The settings on record: in vivo. In kind it is ADME, organism-based. The arrangement: dose 2 mg/kg, route oral.
The subject of data set [17] is Rattus norvegicus. Briefly: AUC in rat at 2 mg/kg, po. In kind it is ADME, organism-based, Plasma. The arrangement: dose 2 mg/kg, route oral. The settings on record: in vivo.

T1 sequence (Q12809 whole entry): as above
Sodium channel protein type 9 subunit alpha, sequence (Q15858 whole entry): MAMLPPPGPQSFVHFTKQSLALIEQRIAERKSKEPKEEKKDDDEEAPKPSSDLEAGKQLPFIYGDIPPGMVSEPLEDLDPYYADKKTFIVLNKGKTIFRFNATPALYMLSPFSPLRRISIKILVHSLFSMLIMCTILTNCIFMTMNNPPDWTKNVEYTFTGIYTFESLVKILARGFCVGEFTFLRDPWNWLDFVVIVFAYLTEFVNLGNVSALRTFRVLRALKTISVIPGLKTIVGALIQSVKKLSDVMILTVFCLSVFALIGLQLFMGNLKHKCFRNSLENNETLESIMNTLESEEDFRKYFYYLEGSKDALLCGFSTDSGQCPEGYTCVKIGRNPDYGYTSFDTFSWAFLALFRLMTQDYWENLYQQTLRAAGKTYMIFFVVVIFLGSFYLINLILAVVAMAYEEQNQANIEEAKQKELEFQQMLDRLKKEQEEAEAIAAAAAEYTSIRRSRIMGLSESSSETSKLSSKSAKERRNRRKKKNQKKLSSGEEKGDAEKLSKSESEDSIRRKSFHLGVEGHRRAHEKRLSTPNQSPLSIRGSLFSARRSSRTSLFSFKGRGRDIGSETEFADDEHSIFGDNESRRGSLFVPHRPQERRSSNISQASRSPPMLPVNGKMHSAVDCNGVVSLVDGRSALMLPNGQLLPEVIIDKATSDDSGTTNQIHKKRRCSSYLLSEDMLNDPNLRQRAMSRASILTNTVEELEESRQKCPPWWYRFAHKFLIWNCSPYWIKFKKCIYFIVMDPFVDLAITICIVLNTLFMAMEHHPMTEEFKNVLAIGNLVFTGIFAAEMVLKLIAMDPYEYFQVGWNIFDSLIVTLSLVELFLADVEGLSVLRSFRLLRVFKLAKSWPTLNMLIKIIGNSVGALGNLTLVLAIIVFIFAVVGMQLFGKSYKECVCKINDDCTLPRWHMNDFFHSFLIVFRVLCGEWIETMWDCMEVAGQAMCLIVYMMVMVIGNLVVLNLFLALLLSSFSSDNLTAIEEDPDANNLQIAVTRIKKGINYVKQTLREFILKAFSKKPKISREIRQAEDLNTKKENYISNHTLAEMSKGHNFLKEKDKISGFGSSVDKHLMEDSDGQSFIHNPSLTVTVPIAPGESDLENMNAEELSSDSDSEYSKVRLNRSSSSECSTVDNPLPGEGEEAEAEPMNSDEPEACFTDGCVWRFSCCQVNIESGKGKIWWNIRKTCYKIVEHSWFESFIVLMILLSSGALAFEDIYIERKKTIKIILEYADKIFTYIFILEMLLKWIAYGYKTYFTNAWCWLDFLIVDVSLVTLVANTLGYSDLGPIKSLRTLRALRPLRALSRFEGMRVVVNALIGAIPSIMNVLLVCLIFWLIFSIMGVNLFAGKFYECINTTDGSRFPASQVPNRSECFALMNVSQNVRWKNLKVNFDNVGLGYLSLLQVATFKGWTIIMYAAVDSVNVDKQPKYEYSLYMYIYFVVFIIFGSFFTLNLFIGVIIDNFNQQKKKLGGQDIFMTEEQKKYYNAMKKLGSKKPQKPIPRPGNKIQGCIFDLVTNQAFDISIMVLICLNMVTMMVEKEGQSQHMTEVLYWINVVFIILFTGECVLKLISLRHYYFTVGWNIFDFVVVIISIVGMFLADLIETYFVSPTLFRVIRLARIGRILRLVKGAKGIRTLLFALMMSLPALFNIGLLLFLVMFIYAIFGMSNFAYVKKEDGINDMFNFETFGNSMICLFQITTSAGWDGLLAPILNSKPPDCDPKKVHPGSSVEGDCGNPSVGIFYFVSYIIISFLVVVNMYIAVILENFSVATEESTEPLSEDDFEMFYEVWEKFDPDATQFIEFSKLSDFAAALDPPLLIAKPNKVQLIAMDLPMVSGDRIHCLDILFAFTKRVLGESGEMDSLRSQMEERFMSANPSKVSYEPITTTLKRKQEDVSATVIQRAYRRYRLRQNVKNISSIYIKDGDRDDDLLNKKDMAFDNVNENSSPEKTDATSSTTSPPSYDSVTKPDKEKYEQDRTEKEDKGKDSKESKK

In data set [1], `COc1ccc(CCC(O)[C@@H]2CCC[C@H]2C(=O)NCc2cc(Cl)cc(Cl)c2)cc1` (relative stereo) registered an IC50 of 1210 nM. For the same compound, in data set [2], the inhibition at 10 µM is 70%.

In data set [1], `O=C(NC[C@@H]1CCC[C@H]1C(O)CCc1ccccc1)c1cc(Cl)cc(Cl)c1` (relative stereo) yielded an IC50 above 3000 nM. For the same compound, the inhibition at 10 µM in [2] worked out at 79%.

`OC(CCc1ccccc1)[C@@H]1CCC[C@H]1COCc1cc(Cl)cc(Cl)c1` (relative stereo) registered a half-inhibitory concentration (IC50) in [1] of 1110 nM. This compound also displayed an inhibition at 10 µM in data set [2] of 59%.

Compound `O=C(NCc1ccccc1)[C@@H]1CCC[C@H]1C(O)CCc1ccccc1` (relative stereo) had an IC50 in data set [1] above 3000 nM.

`OC(CCc1ccccc1)[C@@H]1CCC[C@H]1COCc1ccc(OC(F)(F)F)cc1` (relative stereo): the IC50 in data set [1] is 820 nM. Moreover, in data set [2], the inhibition at 10 µM came to 65%.

`O=C(NCc1cc(Cl)cc(Cl)c1)[C@@H]1CCC[C@H]1C(O)CCc1ccccc1OC(F)(F)F` (relative stereo) came in with an IC50 in data set [1] of 1150 nM. Besides, in data set [2], testing at 10 µM gave an inhibition of 73%.

In the case of `O=C(NCc1ccccc1)[C@@H]1CCC[C@H]1C(O)CCc1ccc(OC(F)(F)F)cc1` (stereo in doubt; 13A), in [1], half-maximal inhibition (IC50) was put at 520 nM. For the same compound, the Inhibition in [3] is given as 68%.

Compound `O=C(NCc1cc(Cl)cc(Cl)c1)[C@@H]1CCC[C@H]1C(O)CCc1ccc(OC(F)(F)F)cc1` (relative stereo) came in with an IC50 in data set [1] of 870 nM. Besides, the inhibition at 10 µM in data set [2] is 93%.

Turning to `O=S(=O)(NC[C@@H]1CCC[C@H]1C(O)CCc1ccccc1)c1ccc(OC(F)(F)F)cc1` (relative stereo), the IC50 in data set [1] was 630 nM. Besides, the inhibition at 10 µM in [2] amounted to 90%.

In the case of `OC(CCc1ccccc1)[C@@H]1CCC[C@H]1OCCc1ccc(OC(F)(F)F)cc1` (relative stereo), in data set [1], the IC50 was above 3000 nM. This compound also had an inhibition at 10 µM in data set [2] of 70%.

`O=C(NCc1ccccc1)[C@@H]1CCC[C@H]1C(O)CCc1ccccc1OC(F)(F)F` (relative stereo): the IC50 in [1] was 320 nM. Further, the inhibition at 10 µM in data set [2] turned out to be 92%.

Take `O=C(NCc1cc(Cl)cc(Cl)c1)[C@@H]1CCC[C@H]1C(O)CCc1cccc(OC(F)(F)F)c1` (relative stereo): in data set [1], half-maximal inhibition (IC50) required 440 nM. For the same compound, the inhibition at 10 µM in [2] is 87%.

In turn, `O=C(NCc1ccccc1)[C@@H]1CCC[C@H]1C(O)CCc1ccc(OC(F)(F)F)cc1` (stereo in doubt; 13) yielded an IC50 in data set [1] of 640 nM. The Inhibition in [3] amounted to 52%. Further, in [4], the Stability turned out to be 13%. In data set [5], this compound displayed an F of 40%. The compound also showed a T1/2 in data set [6] of 1.6 h. This compound also yielded a Cmax in data set [7] of 1900 nM. Further, the AUC in data set [8] stood at 5.3 µM·h. Besides, the Efficacy in data set [9] worked out at 25%.

Compound `OC(CCc1ccccc1)[C@@H]1CCC[C@H]1OCCc1cc(Cl)cc(Cl)c1` (relative stereo) gave an IC50 in [1] above 3000 nM. The same compound showed an inhibition at 10 µM in data set [2] of 40%.

Take `O=C(NCc1ccccc1)[C@@H]1CCC[C@H]1C(O)CCc1cccc(OC(F)(F)F)c1` (relative stereo): half-maximal inhibition in data set [1] (IC50) required 230 nM. This compound registered an inhibition at 10 µM in data set [2] of 89%.

For `O=C(NCc1ccccc1C(F)(F)F)[C@@H]1CCC[C@H]1C(O)CCc1cccc(OC(F)(F)F)c1` (relative stereo), in [1], the IC50 worked out at 440 nM. At 10 µM the inhibition in [2] was 78%.

For the compound `O=C(NC[C@@H]1CCC[C@H]1C(O)CCc1ccccc1)c1ccc(OC(F)(F)F)cc1` (relative stereo), the IC50 in [1] was 330 nM. This compound also had an inhibition at 10 µM in data set [2] of 84%. The compound also registered an inhibition at 1 µM in [10] of 45%.

Regarding `O=S(=O)(NC[C@@H]1CCC[C@H]1C(O)CCc1ccccc1)c1cc(Cl)cc(Cl)c1` (relative stereo), in [1], the IC50 is above 3000 nM. For the same compound, the inhibition at 10 µM in [2] turned out to be 90%.

In turn, `CN(Cc1ccccc1)C(=O)[C@@H]1CCC[C@H]1C(=O)NCc1ccc(OC(F)(F)F)cc1` (relative stereo) displayed an IC50 in data set [1] of 1490 nM.

`O=C(NCc1ccccc1)[C@@H]1CCC[C@H]1C(O)CCc1ccc(OC(F)(F)F)cc1` (stereo in doubt; 13B) had an IC50 in data set [1] of 360 nM. The inhibition at 10 µM in data set [2] came to 60%. The compound further came in with a Stability in data set [4] of 49%. In addition, the F in data set [5] was determined as 65%. This compound came in with a clearance in [11] of 9 mL/min/kg. For the same compound, the half-life in data set [12] was 1.6 h. For the same compound, the Cmax in data set [13] amounted to 2300 nM. The same compound gave an AUC in data set [8] of 9 µM·h. Also, in [9], the Efficacy came to 31%.

In [1], `CS(=O)(=O)c1ccc(CCC(O)[C@@H]2CCC[C@H]2C(=O)NCc2ccc(OC(F)(F)F)cc2)cc1` (relative stereo) had an IC50 above 3000 nM.

In data set [1], `CN(Cc1ccc(-c2ccccc2S(N)(=O)=O)cc1)C(=O)[C@@H]1CCC[C@H]1C(=O)NCc1ccc(OC(F)(F)F)cc1` (relative stereo) came in with an IC50 of 290 nM. In [2], testing at 10 µM gave an inhibition of 54%. The remaining at 1 h in data set [14] worked out at 4%. In addition, the bioavailability in data set [15] is 44%. In addition, in data set [11], the clearance was determined as 14 mL/min/kg. The compound also showed a half-life in data set [12] of 1 h. Also, the peak level in data set [16] (Cmax) was 1000 nM. Also, the AUC in data set [17] worked out at 1.8 µM·h. The Efficacy in [9] was 43%.

In data set [1], `O=C(NCc1cc(Cl)cc(Cl)c1)[C@@H]1CCC[C@H]1C(O)CCc1ccccc1` (relative stereo) returned an IC50 of 980 nM. The compound also showed an inhibition at 10 µM in data set [2] of 91%.
